Experimental data from ChEMBL document CHEMBL1255410, “Activity of the investigational fluoroquinolone finafloxacin against ciprofloxacin-sensitive and -resistant Acinetobacter baumannii isolates” (2010).
In brackets after ≈: the same amount, converted by molar mass.

Experiments:
Acinetobacter baumannii [1] = assay: Antimicrobial activity against Acinetobacter baumannii isolate 1 at pH 7.2; assay type: functional
How it was run: (§1)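 MIC by agar dilution on Mueller-Hinton agar under standard conditions (pH 7.2), against isolates with characterized gyrA/parC genes. Agar pH was checked after solidifying. Plates for both drugs were prepared the same day from freshly made media, and MICs were determined simultaneously with the pH 5.8 set.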

Acinetobacter baumannii [2] = assay: Antimicrobial activity against Acinetobacter baumannii isolate 3 at pH 7.2; assay type: functional; how it was run: as §1
Acinetobacter baumannii [3] = assay: Antimicrobial activity against Acinetobacter baumannii isolate 4 at pH 7.2; assay type: functional
How it was run: (§2)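 Agar dilution MIC on Mueller-Hinton agar. For the acidic condition, HCl was added to bring the agar to pH 5.8 before pouring the antibiotic plates, and the pH was checked after the agar set. The standard condition was pH 7.2. Both drugs' plates were made the same day from fresh medium, and MICs were read at the same time.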

Acinetobacter baumannii [4] = assay: Antimicrobial activity against Acinetobacter baumannii isolate 5 at pH 7.2; assay type: functional; how it was run: as §2
Acinetobacter baumannii [5] = assay: Antimicrobial activity against Acinetobacter baumannii isolate 7 at pH 7.2; assay type: functional
How it was run: (§3)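 Agar dilution MIC on Mueller-Hinton agar under standard conditions (pH 7.2). Antibiotic-containing plates were made the same day from freshly prepared medium. Agar pH was checked after solidifying. Both fluoroquinolones were tested simultaneously against A. baumannii isolates with characterized gyrA/parC genes. MICs are in μg/ml.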

Acinetobacter baumannii [6] = assay: Antimicrobial activity against Acinetobacter baumannii isolate 12 at pH 7.2; assay type: functional; how it was run: as §1
Acinetobacter baumannii [7] = assay: Antimicrobial activity against Acinetobacter baumannii isolate 13 at pH 7.2; assay type: functional; how it was run: as §1
Acinetobacter baumannii [8] = assay: Antimicrobial activity against Acinetobacter baumannii isolate 15 at pH 7.2; assay type: functional; how it was run: as §1
Acinetobacter baumannii [9] = assay: Antimicrobial activity against Acinetobacter baumannii isolate 16 at pH 7.2; assay type: functional; how it was run: as §1
Acinetobacter baumannii [10] = assay: Antimicrobial activity against Acinetobacter baumannii isolate 18 at pH 7.2; assay type: functional; how it was run: as §1
Acinetobacter baumannii [11] = assay: Antimicrobial activity against Acinetobacter baumannii isolate 19 harboring GyrA Ser83-Leu mutation at pH 7.2; assay type: functional; how it was run: as §1
Acinetobacter baumannii [12] = assay: Antimicrobial activity against Acinetobacter baumannii isolate 22 harboring GyrA Ser83-Leu mutation at pH 7.2; assay type: functional; how it was run: as §1
Acinetobacter baumannii [13] = assay: Antimicrobial activity against Acinetobacter baumannii isolate 25 harboring GyrA Ser83-Leu mutation at pH 7.2; assay type: functional; how it was run: as §1
Acinetobacter baumannii [14] = assay: Antimicrobial activity against Acinetobacter baumannii isolate 26 harboring GyrA Ser83-Leu mutation at pH 7.2; assay type: functional; how it was run: as §1
Acinetobacter baumannii [15] = assay: Antimicrobial activity against Acinetobacter baumannii isolate 27 harboring GyrA Ser83-Leu mutation at pH 7.2; assay type: functional; how it was run: as §1
Acinetobacter baumannii [16] = assay: Antimicrobial activity against Acinetobacter baumannii isolate 38 harboring GyrA Ser83-Leu mutation at pH 7.2; assay type: functional; how it was run: as §2
Acinetobacter baumannii [17] = assay: Antimicrobial activity against Acinetobacter baumannii isolate 39 harboring GyrA Ser83-Leu mutation at pH 7.2; assay type: functional; how it was run: as §2
Acinetobacter baumannii [18] = assay: Antimicrobial activity against Acinetobacter baumannii isolate 40 harboring GyrA Ser83-Leu mutation at pH 7.2; assay type: functional; how it was run: as §2
Acinetobacter baumannii [19] = assay: Antimicrobial activity against Acinetobacter baumannii isolate 41 harboring GyrA Ser83-Leu mutation at pH 7.2; assay type: functional; how it was run: as §2
Acinetobacter baumannii [20] = assay: Antimicrobial activity against Acinetobacter baumannii isolate 44 harboring GyrA Ser83-Leu and ParC Glu84-Lys mutation at pH 7.2; assay type: functional; how it was run: as §2
Acinetobacter baumannii [21] = assay: Antimicrobial activity against Acinetobacter baumannii isolate 52 harboring GyrA Ser83-Leu and ParC Ser80-Leu mutation at pH 7.2; assay type: functional; how it was run: as §2
Acinetobacter baumannii [22] = assay: Antimicrobial activity against Acinetobacter baumannii isolate 58 harboring GyrA Ser83-Leu and ParC Ser80-Leu mutation at pH 7.2; assay type: functional; how it was run: as §3
Acinetobacter baumannii [23] = assay: Antimicrobial activity against Acinetobacter baumannii isolate 62 harboring GyrA Ser83-Leu and ParC Ser80-Leu mutation at pH 7.2; assay type: functional; how it was run: as §3
Acinetobacter baumannii [24] = assay: Antimicrobial activity against Acinetobacter baumannii isolate 64 harboring GyrA Ser83-Leu and ParC Ser80-Leu mutation at pH 7.2; assay type: functional; how it was run: as §3
Acinetobacter baumannii [25] = assay: Antimicrobial activity against Acinetobacter baumannii isolate 1 at pH 5.8; assay type: functional
How it was run: (§4)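 MIC by agar dilution on Mueller-Hinton agar acidified to pH 5.8 with HCl before antibiotic-containing plates were poured. Agar pH was rechecked once the agar had solidified. Isolates had characterized gyrA/parC genes. Plates for both drugs were made the same day from fresh media, and MICs were read in parallel with the standard-pH set.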

Acinetobacter baumannii [26] = assay: Antimicrobial activity against Acinetobacter baumannii isolate 2 at pH 5.8; assay type: functional; how it was run: as §4
Acinetobacter baumannii [27] = assay: Antimicrobial activity against Acinetobacter baumannii isolate 15 at pH 5.8; assay type: functional; how it was run: as §4
Acinetobacter baumannii [28] = assay: Antimicrobial activity against Acinetobacter baumannii isolate 19 harboring GyrA Ser83-Leu mutation at pH 5.8; assay type: functional; how it was run: as §4
Acinetobacter baumannii [29] = assay: Antimicrobial activity against Acinetobacter baumannii isolate 21 harboring GyrA Ser83-Leu mutation at pH 5.8; assay type: functional; how it was run: as §4
Acinetobacter baumannii [30] = assay: Antimicrobial activity against Acinetobacter baumannii isolate 29 harboring GyrA Ser83-Leu mutation at pH 5.8; assay type: functional; how it was run: as §4
Acinetobacter baumannii [31] = assay: Antimicrobial activity against Acinetobacter baumannii isolate 30 harboring GyrA Ser83-Leu mutation at pH 5.8; assay type: functional; how it was run: as §4
Acinetobacter baumannii [32] = assay: Antimicrobial activity against Acinetobacter baumannii isolate 35 harboring GyrA Ser83-Leu mutation at pH 5.8; assay type: functional; how it was run: as §2
Acinetobacter baumannii [33] = assay: Antimicrobial activity against Acinetobacter baumannii isolate 36 harboring GyrA Ser83-Leu mutation at pH 5.8; assay type: functional; how it was run: as §2
Acinetobacter baumannii [34] = assay: Antimicrobial activity against Acinetobacter baumannii isolate 37 harboring GyrA Ser83-Leu mutation at pH 5.8; assay type: functional; how it was run: as §2
Acinetobacter baumannii [35] = assay: Antimicrobial activity against Acinetobacter baumannii isolate 39 harboring GyrA Ser83-Leu mutation at pH 5.8; assay type: functional; how it was run: as §2
Acinetobacter baumannii [36] = assay: Antimicrobial activity against Acinetobacter baumannii isolate 40 harboring GyrA Ser83-Leu mutation at pH 5.8; assay type: functional; how it was run: as §2
Acinetobacter baumannii [37] = assay: Antimicrobial activity against Acinetobacter baumannii isolate 46 harboring GyrA Ser83-Leu and ParC Ser80-Leu mutation at pH 5.8; assay type: functional; how it was run: as §2
Acinetobacter baumannii [38] = assay: Antimicrobial activity against Acinetobacter baumannii isolate 50 harboring GyrA Ser83-Leu and ParC Ser80-Leu mutation at pH 5.8; assay type: functional; how it was run: as §2
Acinetobacter baumannii [39] = assay: Antimicrobial activity against Acinetobacter baumannii isolate 63 harboring GyrA Ser83-Leu and ParC Glu84-Lys mutation at pH 5.8; assay type: functional
How it was run: (§5)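 Agar dilution MIC on Mueller-Hinton agar acidified to pH 5.8 with HCl before the antibiotic-containing plates were poured. Agar pH was checked after solidifying. Plates were made the same day from fresh medium. Both fluoroquinolones were tested simultaneously against A. baumannii isolates with characterized gyrA/parC genes. MICs are in μg/ml.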

Acinetobacter baumannii [40] = assay: Antimicrobial activity against Acinetobacter baumannii isolate 64 harboring GyrA Ser83-Leu and ParC Ser80-Leu mutation at pH 5.8; assay type: functional; how it was run: as §5
Acinetobacter baumannii [41] = assay: Antimicrobial activity against Acinetobacter baumannii isolate 66 harboring GyrA Ser83-Leu mutation at pH 5.8; assay type: functional; how it was run: as §5
Acinetobacter baumannii [42] = assay: Antimicrobial activity against Acinetobacter baumannii isolate 60 harboring GyrA Ser83-Leu and ParC Ser80-Leu mutation at pH 5.8

O=C(O)c1cn(C2CC2)c2cc(N3CCNCC3)c(F)cc2c1=O [CIPROFLOXACIN]
MIC (Acinetobacter baumannii [1]): 0.06 mg/L (≈ 0.181 µM)
MIC (Acinetobacter baumannii [2]): 0.12 mg/L (≈ 0.362 µM)
MIC (Acinetobacter baumannii [3]): 0.12 mg/L (≈ 0.362 µM)
MIC (Acinetobacter baumannii [4]): 0.12 mg/L (≈ 0.362 µM)
MIC (Acinetobacter baumannii [5]): 0.12 mg/L (≈ 0.362 µM)
MIC (Acinetobacter baumannii [6]): 0.5 mg/L (≈ 1.51 µM)
MIC (Acinetobacter baumannii [7]): 0.5 mg/L (≈ 1.51 µM)
MIC (Acinetobacter baumannii [8]): 1 mg/L (≈ 3.02 µM)
MIC (Acinetobacter baumannii [9]): 1 mg/L (≈ 3.02 µM)
MIC (Acinetobacter baumannii [10]): 1 mg/L (≈ 3.02 µM)
MIC (Acinetobacter baumannii [11]): 1 mg/L (≈ 3.02 µM)
MIC (Acinetobacter baumannii [12]): 4 mg/L (≈ 12.1 µM)
MIC (Acinetobacter baumannii [13]): 4 mg/L (≈ 12.1 µM)
MIC (Acinetobacter baumannii [14]): 4 mg/L (≈ 12.1 µM)
MIC (Acinetobacter baumannii [15]): 4 mg/L (≈ 12.1 µM)
MIC (Acinetobacter baumannii [16]): 32 mg/L (≈ 96.6 µM)
MIC (Acinetobacter baumannii [17]): 16 mg/L (≈ 48.3 µM)
MIC (Acinetobacter baumannii [18]): 16 mg/L (≈ 48.3 µM)
MIC (Acinetobacter baumannii [19]): 16 mg/L (≈ 48.3 µM)
MIC (Acinetobacter baumannii [20]): 32 mg/L (≈ 96.6 µM)
MIC (Acinetobacter baumannii [21]): 128 mg/L (≈ 386 µM)
MIC (Acinetobacter baumannii [22]): 128 mg/L (≈ 386 µM)
MIC (Acinetobacter baumannii [23]): 128 mg/L (≈ 386 µM)
MIC (Acinetobacter baumannii [24]): > 128 mg/L
MIC (Acinetobacter baumannii [25]): 2 mg/L (≈ 6.04 µM)
MIC (Acinetobacter baumannii [26]): 2 mg/L (≈ 6.04 µM)
MIC (Acinetobacter baumannii [27]): 4 mg/L (≈ 12.1 µM)
MIC (Acinetobacter baumannii [28]): 4 mg/L (≈ 12.1 µM)
MIC (Acinetobacter baumannii [29]): 32 mg/L (≈ 96.6 µM)
MIC (Acinetobacter baumannii [30]): 32 mg/L (≈ 96.6 µM)
MIC (Acinetobacter baumannii [31]): 32 mg/L (≈ 96.6 µM)
MIC (Acinetobacter baumannii [32]): 128 mg/L (≈ 386 µM)
MIC (Acinetobacter baumannii [33]): 128 mg/L (≈ 386 µM)
MIC (Acinetobacter baumannii [34]): 128 mg/L (≈ 386 µM)
MIC (Acinetobacter baumannii [35]): > 128 mg/L
MIC (Acinetobacter baumannii [36]): > 128 mg/L
MIC (Acinetobacter baumannii [37]): > 128 mg/L
MIC (Acinetobacter baumannii [38]): > 128 mg/L
MIC (Acinetobacter baumannii [39]): > 128 mg/L
MIC (Acinetobacter baumannii [40]): > 128 mg/L
MIC (Acinetobacter baumannii [41]): 128 mg/L (≈ 386 µM)
MIC (Acinetobacter baumannii [42]): > 128 mg/L
